Experimental data published in ChEMBL document CHEMBL4138275, “Taccalonolide Microtubule Stabilizers Generated Using Semisynthesis Define the Effects of Mono Acyloxy Moieties at C-7 or C-15 and Disubstitutions at C-7 and C-25” (J Nat Prod, 2018).
Activity calls are given as the source filed them. No cut-off for these calls is given here.

How the values were obtained:
[1] = tested on: HeLa; experiment: Induction of microtubule stabilization in human HeLa cells assessed as formation of multiple aberrant mitotic spindle at 5 times IC50 after 18 hrs by indirect immunofluorescence assay; format: cell-based
Outline: (§1)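 HeLa cells treated for 18 h at 5-fold each compound's own antiproliferative IC50, with EtOH as vehicle control. Mitotic and interphase microtubules stained by indirect immunofluorescence with a β-tubulin antibody and viewed by fluorescence microscopy.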

[2] = species on record: Sus scrofa; experiment: Induction of porcine brain tubulin polymerization at 5 uM by turbidimetric method
Outline: (§2)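 Compound or vehicle (1% EtOH) added; samples prepared on ice, then warmed to 37 °C to start polymerization. Rate and extent followed turbidimetrically at 340 nm.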

[3] = tested on: HeLa; experiment: Antiproliferative activity against human HeLa cells after 48 hrs by sulforhodamine B assay; format: functional, cell-based
Outline: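 HeLa cells (STR-validated) grown in BME with 10% FBS and gentamycin, seeded 2500/well, left to adhere overnight, then exposed to compounds for 48 h. Cell density read by sulforhodamine B staining. IC50 is the concentration giving 50% inhibition of cell density versus vehicle, fitted by nonlinear regression. Mean of 3 or 4 experiments, each in triplicate, ±SD.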

[4] = tested on: HeLa; experiment: Induction of microtubule stabilization in human HeLa cells assessed as bundling of interphase microtubule at 5 times IC50 after 18 hrs by indirect immunofluorescence assay; format: cell-based; outline: as §1
[5] = Toxicity in ip dosed athymic nude mouse harboring tumor; format: organism-based; conditions: in vivo
Outline: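 Dose tolerance was assessed in tumor-bearing mice carrying drug-sensitive or drug-resistant xenografts, with compound given by ip injection. A cumulative maximal tolerated dose was determined.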

[6] = tested on: NCI/ADR-RES; experiment: Antitumor activity against human NCI/ADR-RES cells xenografted in athymic nude mouse assessed as reduction in tumor growth at 40 ug administered intratumorally on day 0, 3, 6, 10 and 14 measured on day 12 to 14 post dose; format: functional, cell-based
Outline: (§3)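 NCI/ADR-RES tumor fragments implanted s.c. in flanks of female athymic nude mice. At about 250 mm3 (100−465 mm3), mice were grouped (n = 7−9). Tumors were injected directly with 200 μL on days 0, 3, 6, 10 and 14: 20 μg in 10% EtOH/PBS, paclitaxel 40 μg in 1% Cremophor/EtOH in PBS, or vehicle. Volume = length × width × height by calipers.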

[7] = tested on: NCI/ADR-RES; experiment: Antitumor activity against human NCI/ADR-RES cells xenografted in athymic nude mouse assessed as reduction in tumor growth at 40 ug administered intratumorally on day day 0, 3, 6, 10 and 14 measured on day 0 post dose; format: functional, cell-based; outline: as §3
[8] = tested on: NCI/ADR-RES; experiment: Antitumor activity against human NCI/ADR-RES cells xenografted in athymic nude mouse assessed as reduction in tumor growth at 40 ug administered intratumorally on day 0, 3, 6, 10 and 14 measured up to 14 days during compound dosing; format: functional, cell-based; outline: as §3
[9] = tested on: Mus musculus; experiment: Toxicity in athymic nude mouse xenografted with human NCI/ADR-RES cells assessed as weight loss at 20 ug administered intratumorally on day 0, 3, 6, 10 and 14 measured on day 10; format: organism-based; conditions: in vivo, other
Outline: (§4)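 NCI/ADR-RES tumor fragments implanted s.c. in the flanks of female athymic nude mice. Randomized at a mean tumor volume of 250 mm3 (range 100−465). Dosing was 20 μg in 200 μL of 10% EtOH/PBS by intratumoral injection on days 0, 3, 6, 10 and 14; vehicle and paclitaxel groups ran alongside. Caliper volume = L×W×H. Mice were euthanized at 1500 mm3. Two-way ANOVA with Tukey post hoc.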

[10] = tested on: NCI/ADR-RES; experiment: Antitumor activity against human NCI/ADR-RES cells xenografted in athymic nude mouse administered via ip; format: functional, cell-based
[11] = tested on: NCI/ADR-RES; experiment: Antitumor activity against human NCI/ADR-RES cells xenografted in athymic nude mouse assessed as reduction in tumor growth at 20 ug administered intratumorally on day 0, 3, 6, 10 and 14 measured on day 10 post dose; format: functional, cell-based; outline: as §3
[12] = tested on: NCI/ADR-RES; experiment: Antitumor activity against human NCI/ADR-RES cells xenografted in athymic nude mouse assessed as tumor volume at 20 ug administered intratumorally on day 0, 3, 6, 10 and 14 measured up to 45 days starting from 5 days post last dose; format: functional; outline: as §3
[13] = tested on: NCI/ADR-RES; experiment: Antitumor activity against human NCI/ADR-RES cells xenografted in athymic nude mouse assessed as reduction in tumor growth at 20 ug administered intratumorally on day 0, 3, 6, 10 and 14 measured on day 12 to 14 post dose; format: functional, cell-based; outline: as §4
[14] = tested on: NCI/ADR-RES; experiment: Antitumor activity against human NCI/ADR-RES cells xenografted in athymic nude mouse assessed as reduction in tumor growth at 20 ug administered intratumorally on day day 0, 3, 6, 10 and 14 measured on day 0 post dose; format: functional, cell-based; outline: as §4
[15] = tested on: NCI/ADR-RES; experiment: Antitumor activity against human NCI/ADR-RES cells xenografted in athymic nude mouse assessed as delay in tumor growth at 20 ug administered intratumorally on day 0, 3, 6, 10 and 14 measured up to 54 days starting from 5 days post last dose; format: functional, cell-based; outline: as §3
[16] = species on record: Sus scrofa; experiment: Induction of porcine brain tubulin polymerization at 5 to 20 uM by turbidimetric method; outline: as §2
[17] = tested on: NCI/ADR-RES; experiment: Antitumor activity against human NCI/ADR-RES cells xenografted in athymic nude mouse assessed as time required to show half of the tumors to reach tumor volume <1500 mm3 at 20 ug administered intratumorally on day 0, 3, 6, 10 and 14 measured after 5 days; format: functional; outline: as §4
[18] = tested on: Mus musculus; experiment: Toxicity in athymic nude mouse xenografted with human NCI/ADR-RES cells assessed as adverse effect at 20 ug administered intratumorally on day 0, 3, 6, 10 and 14 measured on day 12; format: organism-based; conditions: in vivo, other; outline: as §4
[19] = tested on: NCI/ADR-RES; experiment: Antitumor activity against human NCI/ADR-RES cells xenografted in athymic nude mouse assessed as reduction in tumor growth at 20 ug administered intratumorally on day 0, 3, 6, 10 and 14 measured on day 12; format: functional, cell-based; outline: as §4

SMILES: CC(=O)O[C@H]1[C@H]2[C@H]([C@@H]3[C@@H](OC(=O)C(C)C)[C@@H]4[C@H]([C@H](C)[C@H]5O[C@]56OC(=O)[C@@](C)(O)[C@]46C)[C@@]3(C)[C@H]1OC(C)=O)[C@@H](O)C(=O)[C@H]1C[C@@H]3O[C@@H]3[C@H](OC(C)=O)[C@]21C
- Activity [1]: Active
- Activity [2]: Active
- IC50 [3]: 10.6 nM
- Activity [4]: Active
- MTD [5]: < 10 mg/kg

SMILES: CC(=O)O[C@H]1C(=O)[C@@]2(C)[C@H]([C@H](OC(=O)c3ccccc3)[C@]3(O)C[C@H](OC(=O)[C@H](O)[C@@H](NC(=O)c4ccccc4)c4ccccc4)C(C)=C1C3(C)C)[C@]1(OC(C)=O)CO[C@@H]1C[C@@H]2O
- Activity [6]: Active
- Activity [7]: inactive
- Activity [8]: inactive

SMILES: CC(=O)O[C@H]1[C@H]2[C@H]([C@@H]3[C@@H](OC(=O)CC(C)C)[C@@H]4[C@H]([C@H](C)[C@H]5O[C@]56OC(=O)[C@@](C)(O)[C@]46C)[C@@]3(C)[C@H]1OC(C)=O)[C@@H](O)C(=O)[C@H]1C[C@@H]3O[C@@H]3[C@H](OC(C)=O)[C@]21C
- Activity [9]: Non-Toxic
- Activity [1]: Active
- Activity [2]: Active
- Activity [10]: inactive
- Activity [11]: Active
- Activity [12]: <1500 mm3
- IC50 [3]: 2.7 nM
- Activity [13]: Active
- Activity [4]: Active
- MTD [5]: < 10 mg/kg
- Activity [14]: Active
- Activity [15]: Active

SMILES: CC(=O)O[C@H]1[C@H]2[C@H]([C@@H]3[C@@H](O)[C@@H]4[C@H]([C@H](C)[C@H]5O[C@]56OC(=O)[C@@](C)(O)[C@]46C)[C@@]3(C)[C@H]1OC(C)=O)[C@@H](O)C(=O)[C@H]1C[C@@H]3O[C@@H]3[C@H](OC(C)=O)[C@]21C
- Activity [16]: Active
- Activity [10]: inactive
- IC50 [3]: 4.2 nM

SMILES: CC(=O)O[C@H]1[C@H]2[C@H]([C@@H]3[C@@H](O)[C@@H]4[C@H]([C@H](C)[C@H]5O[C@]56OC(=O)[C@@](C)(O)[C@]46C)[C@@]3(C)[C@H]1OC(C)=O)[C@@H](OC(=O)CC(C)C)C(=O)[C@H]1C[C@@H]3O[C@@H]3[C@H](OC(C)=O)[C@]21C
- Activity [1]: Active
- Activity [2]: Active
- Time [17]: 38 days
- Activity [10]: inactive
- Activity [18]: Non-Toxic
- IC50 [3]: 2.4 nM
- Activity [13]: Active
- Activity [4]: Active
- MTD [5]: < 10 mg/kg
- Activity [19]: Active
- Activity [14]: Active

SMILES: CC(=O)O[C@@H]1[C@H]2[C@H]3[C@H]([C@H](OC(C)=O)[C@H](OC(C)=O)[C@]2(C)[C@H]2[C@H](C)[C@H]4O[C@]45OC(=O)[C@@](C)(O)[C@]5(C)[C@H]12)[C@]1(C)[C@H](C[C@@H]2O[C@@H]2[C@@H]1OC(C)=O)C(=O)[C@@H]3O
- Activity [10]: Active
- IC50 [3]: 23 nM

SMILES: CC(=O)O[C@H]1[C@H]2[C@H]([C@@H]3[C@@H](OC(=O)C4CC4)[C@@H]4[C@H]([C@H](C)[C@H]5O[C@]56OC(=O)[C@@](C)(O)[C@]46C)[C@@]3(C)[C@H]1OC(C)=O)[C@@H](O)C(=O)[C@H]1C[C@@H]3O[C@@H]3[C@H](OC(C)=O)[C@]21C
- Activity [1]: Active
- Activity [2]: Active
- IC50 [3]: 27.5 nM
- Activity [4]: Active
- MTD [5]: < 10 mg/kg

SMILES: CC(=O)O[C@H]1[C@H]2[C@H]([C@@H]3[C@@H](OC(=O)C(C)(C)C)[C@@H]4[C@H]([C@H](C)[C@H]5O[C@]56OC(=O)[C@@](C)(O)[C@]46C)[C@@]3(C)[C@H]1OC(C)=O)[C@@H](O)C(=O)[C@H]1C[C@@H]3O[C@@H]3[C@H](OC(C)=O)[C@]21C
- Activity [1]: Active
- IC50 [3]: 4.2 nM
- Activity [4]: Active
- MTD [5]: < 10 mg/kg
